# Screens (PubChem BioAssay)
# PREPL inh = human PREPL enzyme inhibition. recombinant PREPL, fluorescence polarization activity-based probe. inhibition, % at 5.96 µM. Q4J6C6. actives 0.68% (n = 320,000); in the data active = inhibition above about 43%;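 also: 0% = enzyme with DMSO and 100% = wells lacking enzyme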
# Target sequence (Q4J6C6 whole entry, looked up): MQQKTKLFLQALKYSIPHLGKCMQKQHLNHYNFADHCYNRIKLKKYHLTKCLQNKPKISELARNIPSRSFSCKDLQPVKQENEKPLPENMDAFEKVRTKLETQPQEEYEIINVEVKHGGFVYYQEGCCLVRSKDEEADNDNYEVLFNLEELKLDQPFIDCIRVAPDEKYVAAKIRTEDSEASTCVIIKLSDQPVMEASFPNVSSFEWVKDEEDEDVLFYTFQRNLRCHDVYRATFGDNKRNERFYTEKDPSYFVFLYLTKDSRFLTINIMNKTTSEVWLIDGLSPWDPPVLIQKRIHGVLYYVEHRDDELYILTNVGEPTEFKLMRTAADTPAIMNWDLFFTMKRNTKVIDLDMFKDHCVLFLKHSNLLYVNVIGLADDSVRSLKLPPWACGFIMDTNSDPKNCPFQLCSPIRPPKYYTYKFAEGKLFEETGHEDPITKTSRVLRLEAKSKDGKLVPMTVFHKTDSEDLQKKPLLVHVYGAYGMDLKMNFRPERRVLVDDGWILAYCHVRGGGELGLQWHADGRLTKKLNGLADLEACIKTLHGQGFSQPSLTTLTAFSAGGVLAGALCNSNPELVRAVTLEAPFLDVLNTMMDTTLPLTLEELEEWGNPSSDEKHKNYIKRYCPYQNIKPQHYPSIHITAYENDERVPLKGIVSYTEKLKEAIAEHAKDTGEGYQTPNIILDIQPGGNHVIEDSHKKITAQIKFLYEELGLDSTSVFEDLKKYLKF
# UCH37 DUB inh = human UCH37 deubiquitinating enzyme inhibition. Q9Y5K5. purified proteasome/UCH37, Ub-AMC cleavage fluorescence. inhibition, % (concentration not given with the values). actives 0.33% (n = 330,000);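 active = mean inhibition over replicate wells above about 20%, limit read from the data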;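 also: 0% = compound-free wells with enzyme and 100% = wells lacking proteasome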
#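 Reagent: Ub-AMC substrate; assay system: Proteasome-associated human UCH37 deubiquitinase; controls: no-proteasome and no-compound wells; read-out: % inhibition of Ub-AMC cleavage fluorescence; timing: 30 min preincubation with enzyme, 25 min cleavage at room temperature; signal: AMC fluorescence from Ub-AMC cleavage, excitation 355 nm, emission 460 nm; buffer or medium: Tris-HCl pH 7.4 plus ovalbumin, ATP-MgCl2, DTT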
# Apaf1 inhib = blocks human Apaf-1 apoptosome activity. reconstituted apoptosome caspase-3 activity, DEVD-Rh110 fluorescence. inhibition, % at 20 µM. actives 0.71% (n = 330,000). AID 489030; active = inhibition of at least 40% at 20 µM;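 also: plate controls were DMSO wells for no effect and DEVD-CHO caspase inhibitor wells for full effect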
#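 Material: reconstituted apoptosome with Apaf-1, cytochrome c, caspase-9, procaspase-3, dATP. Technique: Rh110 fluorescence intensity. Buffer or medium: pH 7.5 Hepes buffer with CHAPS, BSA, DTT. Times: 30 min plus 50 min, RT.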
# UBC13 inh = blocks human UBC13 polyubiquitin chain formation | P61088 | TR-FRET | inhibition, % at 20 µM | actives 0.47% (n = 330,000) | AID 485273; in the data active = inhibition above about 45%, passing the limit was not always enough
# UCH37 confirm = UCH37 Ub-AMC cleavage inhibition, confirmed; shares compounds with UCH37 DUB inh; Proteasome-bound UCH37, Ub-AMC cleavage fluorescence; inhibition, % at 20 µM; actives 27% (n = 480);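 active = average inhibition over replicates above about 50%, so the earlier screening hit is confirmed, limit read from the data; inactive = the rest, counted as false positives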;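 also: based on cleavage rate fitted by regression over a 30 min kinetic read; 0% = proteasome plus Ub-AMC and 100% = Ub-AMC without proteasome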
# Numbers without * were called inactive; · = not tested or not shown. Hits are enriched below; roughly 1.5% of the tested compounds scored in any of these assays.
SMILES,PREPL inh,UCH37 DUB inh,Apaf1 inhib,UBC13 inh,UCH37 confirm
N#CC1=C(N)NC(SCC(=O)Nc2ccccc2)=C(C#N)C12CCCC2,1,38*,11,0,34
O=C(NCc1cccnc1)C(=O)NN=Cc1ccc([N+](=O)[O-])cc1,·,8,·,·,·
COc1cc(OC)c(C=Nn2c(C)nnc2C)c(OC)c1,·,0,·,·,·
CN(C)CCCN(C(=O)c1ccc([N+](=O)[O-])s1)c1nc2cc3c(cc2s1)OCCO3,5,56*,17,10,4
Cc1ccc(S(=O)(=O)Oc2ccc(/C=N/N=C3/NC(=O)C(CC(=O)O)S3)cc2)cc1[N+](=O)[O-] (stereo not drawn),15,·,-2,-17,·
CCC1CCCCN1CCCNC(=O)C1CCCN(c2ncnc3c2nc2n3CCCCC2)C1 (stereo not drawn),13,2,11,35,·
CC1=NN(C(=O)CSCc2ccccc2)C(O)(c2ccccc2)C1 (stereo not drawn),-23,32*,-3,-1,16
Cc1ccsc1C=NNC(=O)c1n[nH]c2c1CCC2,·,10,·,·,·
CSc1ccc(CN(C)C(=O)c2cc(S(=O)(=O)NCc3ccccc3)ccc2C)cc1,5,0,18,4,·
Cc1cccc(OCCCC(=O)NNC(=O)c2ccncc2)c1,·,0,2,1,·
Cc1ccc(NS(=O)(=O)c2cccc(C(=O)NCC(c3ccco3)N3CCCCC3)c2)cc1 (stereo not drawn),-13,-1,12,0,·
Cc1[nH][nH]c(=O)c1C(c1c(C)[nH][nH]c1=O)c1cn(C)c2ccccc12,·,90*,·,·,57*
Cc1[nH]n(-c2ccccc2)c(=O)c1C(=O)c1cccc(F)c1,0,5,-5,-2,·
COc1cc(/C=C(\C#N)c2nc3ccccc3s2)cc([N+](=O)[O-])c1O,·,26*,19,-221,53*
Cc1ccc(NC2C(=O)NC(=O)NC2=O)cc1,·,80*,·,·,-2
CC(C)c1c(C(=O)NN=Cc2cccc(OCc3ccccc3)c2)nnn1-c1nonc1N,·,2,·,·,·
Cc1ccc(-n2c(C)cc(C3N=C(N)Nc4nc5ccccc5n43)c2C)c(C)c1 (stereo not drawn),-41,3,22,9,·
O=C(O)CN1C(=O)/C(=C\c2cccc(OCc3ccc(F)cc3)c2)SC1=S,·,15,12,-16,·
Cc1cccc(/C=C2/Sc3ccc(C(=O)NCCCN4CCOCC4)cc3NC2=O)c1,4,·,17,37,·
COc1ccc(-n2nc(C(=O)NCC(=O)NCCC3=CCCCC3)c3ccccc3c2=O)cc1OC,5,36*,8,5,54*
COc1ccc(-c2ccc3sc4ccccc4c(=O)c3c2)cn1,2,4,16,6,·
CC(C)NC(=O)/C(C#N)=C/c1ccc(N(C)C)o1,2,32*,-8,-261,34
COc1ccc(N2CCN(Cc3nc4ccsc4c(=O)[nH]3)CC2)cc1,12,4,-20,14,·
C[N+]1(C)CCC(=C2c3ccccc3CC(=O)c3sccc32)CC1,10,75*,57*,-30,19
CC(=NNC(=O)c1cccc(NN=C(C)c2cc(O)ccc2O)c1)c1cc(O)ccc1O,·,35*,·,·,-34
SMILES,PREPL inh,UCH37 DUB inh,Apaf1 inhib,UBC13 inh,UCH37 confirm
Oc1ccc(N=Nc2c(O)ccc3ccccc23)cc1,22,11,18,-115,·
CC(=O)NC(Cc1c[nH]c2ccccc12)C(=O)NN=Cc1ccccc1 (stereo not drawn),·,1,·,·,·
CCOC(=O)/C(C#N)=C(C)/C=C1\Sc2ccccc2N1CC,5,2,4,-29,·
Cc1ccc(SC(c2ccccc2)C(Cn2cncn2)C(=O)c2ccccc2)cc1 (stereo not drawn),-2,42*,7,-6,20
COCCNC(=O)/C(C#N)=C/c1ccc(N2CCOCC2)o1,4,38*,8,-166,36
Cn1c(=O)c2ccccc2n(CC(=O)NCCC2=CCCCC2)c1=O,7,32*,-6,-1,47
CCc1ccc(C(C)=NNC(=O)c2ccccn2)cc1,·,4,·,·,·
O=C(CCCn1c(=S)[nH]c2ccc(Br)cc2c1=O)NCc1ccccn1,-2,-1,2,27,·
COc1ccc(C(=O)c2ccccc2)c2c(O)ccc(C(=O)c3ccccc3)c12,1,41*,11,-4,-7
N#C/C(=C\c1ccc(N2CCOCC2)o1)C(=O)NC1CCCCC1,20,30*,-10,-122,20
